Measurements: ChEMBL document CHEMBL2086298, “Synthesis and biological evaluation of fatty acyl ester derivatives of (-)-2',3'-dideoxy-3'-thiacytidine” (J Med Chem, 2012)

Tests used:
[1] = test system: Human immunodeficiency virus; assay: Antiviral activity against HIV infected in human CEM-SS cells; format: functional, organism-based; settings: Human immunodeficiency virus 1, CEM-SS
[2] = test system: Human immunodeficiency virus 1; assay: Antiviral activity against HIV1 3B assessed as inhibition of infection in HeLa P4/R5 cells expressing CD4 receptor and beta-gal incubated for 2 hrs followed by compound-wash out measured after 46 hrs by single round infection MAGI assay; format: functional, organism-based; settings: Human immunodeficiency virus 1, 3B
How it was run: (§1)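 P4R5 MAGI cells (CD4 and coreceptor expressing) were seeded at 1.2 × 10⁴ cells/well about 18 h before infection. They were exposed for 2 h at 37 °C to cell-free HIV-1 with or without compound, then washed and cultured 46 h more. Infection was read by β-galactosidase reporter chemiluminescence as a percentage of untreated infection. EC₅₀ came from regression, with triplicate wells per concentration.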

[3] = test system: Human immunodeficiency virus 1; assay: Antiviral activity against HIV1 BaL assessed as inhibition of infection in HeLa P4/R5 cells expressing CD4 receptor and beta-gal incubated for 2 hrs followed by compound-wash out measured after 46 hrs by single round infection MAGI assay; format: functional, organism-based; settings: Human immunodeficiency virus 1, BaL; how it was run: as §1
HeLa = assay: Cytotoxicity against human HeLa P4/R5 cells incubated for 2 hrs followed by compound-wash out measured after 46 hrs by MTT assay
[4] = test system: Human immunodeficiency virus 1; assay: Ratio of lamivudine EC50 to compound EC50 for HIV1 by cell-based assay; format: functional
[5] = test system: Human immunodeficiency virus 1; assay: Antiviral activity against HIV1 94US3393IN clade B clinical isolate infected in PHA-stimulated human PBMC assessed as inhibition of viral replication incubated for 6 hrs followed by compound-wash out measured after 6 days by liquid scintillation counting; format: functional, organism-based; settings: Human immunodeficiency virus 1, 94US3393IN clade B
[6] = test system: Human immunodeficiency virus 1; assay: Antiviral activity against HIV1 98USMSC5016 clade C clinical isolate infected in PHA-stimulated human PBMC assessed as inhibition of viral replication incubated for 6 hrs followed by compound-wash out measured after 6 days by liquid scintillation counting; format: functional, organism-based; settings: Human immunodeficiency virus 1, 98USMSC5016 clade C
[7] = test system: Human immunodeficiency virus 1; assay: Antiviral activity against NNTRI-resistant HIV1 A-17 clade B clinical isolate infected in PHA-stimulated human PBMC assessed as inhibition of viral replication incubated for 6 hrs followed by compound-wash out measured after 6 days by liquid scintillation counting; format: functional, organism-based; settings: Human immunodeficiency virus 1, A-17 clade B
[8] = test system: Human immunodeficiency virus 1; assay: Antiviral activity against NRTI-resistant HIV1 71361-1 clade B clinical isolate infected in PHA-stimulated human PBMC assessed as inhibition of viral replication incubated for 6 hrs followed by compound-wash out measured after 6 days by liquid scintillation counting; format: functional, organism-based; settings: Human immunodeficiency virus 1, 71361-1 clade B
[9] = test system: Human immunodeficiency virus 1; assay: Antiviral activity against multidrug-resistant HIV1 4755-5 clade B clinical isolate infected in PHA-stimulated human PBMC assessed as inhibition of viral replication incubated for 6 hrs followed by compound-wash out measured after 6 days by liquid scintillation counting; format: functional, organism-based; settings: Human immunodeficiency virus 1, 4755-5 clade B
[10] = Cytotoxicity against PHA-stimulated human PBMC incubated for 6 hrs followed by compound-wash out measured after 6 days; format: cell-based
How it was run: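 PHA-P-stimulated PBMCs pooled from at least two normal donors were exposed to compound dilutions for 6 h. Cells were then washed by medium replacement and centrifugation (~200g, 10 min) and cultured 6 days or until peak RT activity. Cytotoxicity was monitored by MTS on the same plates used for antiviral testing, alongside drug-plus-medium control wells without cells.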

CCRF-CEM [11] = assay: Cellular uptake in human CCRF-CEM cells at 50 uM after 1 hr by HPLC analysis; format: ADME, cell-based
How it was run: (§2)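 CCRF-CEM cells were grown in serum-free RPMI to ~70–80% confluency (1 × 10⁶ cells/mL), then given medium containing 50 μM compound at 37 °C for 1–72 h. Pellets were washed in ice-cold PBS and extracted with methanol/chloroform/isopropanol (4:3:1), then filtered. Parent ester and products were tracked by analytical HPLC at 265 nm using a water/acetonitrile (0.1% TFA) gradient.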

CCRF-CEM [12] = assay: Drug metabolism in human CCRF-CEM cells assessed as compound hydrolysis at 50 uM after 1 hr by HPLC analysis; format: ADME, cell-based; how it was run: as §2
CCRF-CEM [13] = assay: Drug metabolism in human CCRF-CEM cells assessed as compound hydrolysis at 50 uM after 1 hr by HPLC analysis
[14] = test system: Human immunodeficiency virus 1; assay: Antiviral activity against HIV1 by cell-based assay; format: functional, organism-based

Row | EC50 [2] [µM] | EC50 [3] [µM] | Compound | EC50 (HeLa) [µM] | further results
1 | 10.9 | 0.7 | CCCCCCCCCCCCCC(=O)Nc1ccn([C@@H]2CS[C@H](CO)O2)c(=O)n1 | > 228 | Ratio EC50 [4]: 115
2 | 5.3 | 0.4 | CCSCCCCCCCCCCCC(=O)Nc1ccn([C@@H]2CS[C@H](CO)O2)c(=O)n1 | > 212 | 
3 | 2.3 | 0.2 | CCSCCCCCCCCCCCC(=O)OC[C@@H]1O[C@H](n2ccc(N)nc2=O)CS1 | > 212 | 

The next lines start with the compound.

Row | Compound | EC50 [2] [µM] | EC50 [3] [µM] | EC50 (HeLa) [µM] | further results
4 | CCSCCCCCCCCCCCC(=O)O |  |  |  | EC50 [1]: 9.4 µM
5 | CCCCCCCCCCCCCC(=O)Nc1ccn([C@@H]2CS[C@H](COC(=O)CCCCCCCCCCCCC)O2)c(=O)n1 | > 154 | 135 | > 154 | 
6 | [N-]=[N+]=NCCCCCCCCCCCC(=O)Nc1ccn([C@@H]2CS[C@H](COC(=O)CCCCCCCCCCCN=[N+]=[N-])O2)c(=O)n1 | 148 | 72.6 | > 148 | 
7 | [N-]=[N+]=NCCCCCCCCCCCC(=O)Nc1ccn([C@@H]2CS[C@H](CO)O2)c(=O)n1 | 29.4 | 3.8 | > 221 | 
8 | CCCCCCCCCCCCCC(=O)OC[C@@H]1O[C@H](n2ccc(N)nc2=O)CS1 | 0.5 | 0.2 | > 228 | IC50 [5]: 0.0042 µM; IC90 [5]: 0.015 µM; IC50 [6]: 0.0019 µM; IC90 [6]: 0.0275 µM; IC50 [7]: 0.0028 µM; IC90 [7]: 0.0311 µM; IC50 [8]: 0.0433 µM; IC90 [8]: 0.253 µM; IC50 [9]: 5.09 µM; IC90 [9]: > 6.83 µM; CC50 [10]: > 6.83 µM; Drug uptake (CCRF-CEM [11]): Active; Drug metabolism (CCRF-CEM [12]): Active; Drug metabolism (CCRF-CEM [13]): Active
9 | [N-]=[N+]=NCCCCCCCCCCCC(=O)OC[C@@H]1O[C@H](n2ccc(N)nc2=O)CS1 | 0.9 | 0.7 | > 221 | 
10 | Nc1ccn([C@@H]2CS[C@H](CO)O2)c(=O)n1 [LAMIVUDINE] |  |  | > 437 | EC50 [14]: 80.3 µM; CC50 [10]: > 13.1 µM
